Laboratory results published in ChEMBL document CHEMBL4118065, “Design, synthesis and antimycobacterial activity of novel imidazo[1,2-a]pyridine-3-carboxamide derivatives” (Eur J Med Chem, 2017).
≈ marks a conversion by molar mass, not a printed value.

Experiments:
[1] = system: Mycobacterium tuberculosis; test: Antimycobacterial activity against Mycobacterium tuberculosis H37Rv ATCC 27294 after 7 days by microplate Alamar blue assay; format: functional; settings: H37Rv ATCC 27294, 168 h
Summary of the method: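 MABA against replicating M. tuberculosis. Cells grown to late log phase (70–100 Klett units) in 7H9 broth with 0.2% glycerol, 0.05% Tween 80 and 10% ADC. They were washed in PBS, filtered (8 µm) and frozen. Twofold compound dilutions received 2×10^5 CFU per well at 37 °C. Tween 80 and Alamar blue were added on day 7, then 16–24 h more. Fluorescence read at 530/590 nm. MIC = lowest concentration giving ≥90% fluorescence reduction versus bacterium-only controls.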

[2] = Cytotoxicity against African green monkey Vero cells assessed as decrease in cell viability after 72 hrs by MTT assay; format: cell-based; settings: chlorocebus sabaeus
Summary of the method: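 Vero cells grown in MEM with Earle's salts plus 10% FBS, 37 °C, 5% CO2; seeded at 1 × 10⁴ cells per well, allowed 24 h recovery, then medium replaced with assay medium with or without compound (1000 to 4 μg/mL). After 72 h exposure, viability read by MTT; CC50 calculated by Bliss analysis.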

[3] = Selectivity index, ratio of CC50 for African green monkey Vero cells to MIC=>90 for Mycobacterium tuberculosis H37Rv ATCC 27294; format: toxicity; settings: read-out: Selectivity Index
Summary of the method: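 Vero cells in MEM with Earle's salts and 10% FBS, 37 °C, 5% CO₂. Seeded at 1×10⁴ cells/well and recovered 24 h. Exposed to compound at 1000 to 4 μg/mL for 72 h. Viability by MTT. CC50 by Bliss analysis. SI is CC50 divided by MABA MIC against H37Rv ATCC 27294.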

| Compound | MIC90 [1] | CC50 at 72 h [2] | selectivity ratio [3] |
| --- | --- | --- | --- |
| Cc1ccc2nc(C)c(C(=O)NCCNc3ccc(Br)cc3)n2c1 | 0.64 µM (≈ 0.248 µg/mL) | – | – |
| Cc1ccc2nc(C)c(C(=O)NCCOc3ccc(Br)cc3)n2c1 | 0.038 µM (≈ 0.0148 µg/mL) | – | – |
| Cc1ccc2nc(C)c(C(=O)N3CCN(c4ccc(F)cc4)CC3)n2c1 | 90.3 µM (≈ 31.8 µg/mL) | – | – |
| Cc1ccc2nc(C)c(C(=O)NCCCNc3ccc([N+](=O)[O-])cc3)n2c1 | > 87 µM | – | – |
| Cc1ccc2nc(C)c(C(=O)N3CCN(c4ccccc4F)CC3)n2c1 | > 90 µM | – | – |
| Cc1ccc2nc(C)c(C(=O)NCCCNc3ccccc3)n2c1 | 6.21 µM (≈ 2 µg/mL) | – | – |
| Cc1ccc2nc(C)c(C(=O)NCCNc3ccccc3F)n2c1 | 0.76 µM (≈ 0.248 µg/mL) | – | – |
| Cc1ccc2nc(C)c(C(=O)NCCNc3ccc(C)c(C)c3)n2c1 | 0.18 µM (≈ 0.0606 µg/mL) | – | – |
| Cc1ccc2nc(C)c(C(=O)N3CCC(c4ccc(F)cc4)CC3)n2c1 | 90.3 µM (≈ 31.7 µg/mL) | – | – |
| Cc1ccc2nc(C)c(C(=O)N3CCN(c4ccccn4)CC3)n2c1 | > 95 µM | – | – |
| Cc1ccc2nc(C)c(C(=O)NCCOCc3ccc(Br)cc3)n2c1 | 0.62 µM (≈ 0.249 µg/mL) | – | – |
| Cc1ccc2nc(C)c(C(=O)N3CCN(c4ccccc4)CC3)n2c1 | 95.4 µM (≈ 31.9 µg/mL) | – | – |
| Cc1ccc2nc(C)c(C(=O)NCCCNc3ccc(C(C)(C)C)cc3)n2c1 | 1.32 µM (≈ 0.5 µg/mL) | – | – |
| Cc1ccc2nc(C)c(C(=O)NCCNc3ccc([N+](=O)[O-])cc3)n2c1 | > 90 µM | – | – |
| Cc1ccc2nc(C)c(C(=O)NCCCOc3ccc(Br)cc3)n2c1 | 0.62 µM (≈ 0.249 µg/mL) | – | – |
| Cc1ccc(N2CCN(C(=O)c3c(C)nc4ccc(C)cn34)CC2)cc1 | 46 µM (≈ 16 µg/mL) | – | – |
| Cc1ccc2nc(C)c(C(=O)NCCNc3ccccc3)n2c1 | 0.81 µM (≈ 0.25 µg/mL) | – | – |
| Cc1ccc2nc(C)c(C(=O)N3CCN(c4ccc(F)cc4F)CC3)n2c1 | > 86 µM | – | – |
| Cc1ccn2c(C(=O)NCCCNc3ccc([N+](=O)[O-])cc3)c(C)nc2c1 | > 87 µM | – | – |
| Cc1ccc2nc(C)c(C(=O)NCCNCc3ccc(Br)cc3)n2c1 | 9.97 µM (≈ 4 µg/mL) | – | – |

| Compound | MIC90 [1] | CC50 at 72 h [2] | selectivity ratio [3] |
| --- | --- | --- | --- |
| COc1ccc(NCCNC(=O)c2c(C)nc3cc(C)ccn23)cc1 | 47.3 µM (≈ 16 µg/mL) | – | – |
| Cc1ccc2nc(C)c(C(=O)NCCOCc3ccccc3)n2c1 | 1.93 µM (≈ 0.624 µg/mL) | – | – |
| Cc1ccn2c(C(=O)NCCCNc3ccccc3)c(C)nc2c1 | 12.4 µM (≈ 4.01 µg/mL) | – | – |
| COc1ccc(NCCNC(=O)c2c(C)nc3ccc(C)cn23)cc1 | 0.044 µM (≈ 0.0149 µg/mL) | 193 µM | 4400 |
| Cc1ccc2nc(C)c(C(=O)NCCNc3ccc(C(F)(F)F)cc3)n2c1 | 42.5 µM (≈ 16 µg/mL) | – | – |
| Cc1ccc2nc(C)c(C(=O)N3CCN(c4ccc([N+](=O)[O-])cc4)CC3)n2c1 | 84.4 µM (≈ 32 µg/mL) | – | – |
| COc1ccc(N2CCN(C(=O)c3c(C)nc4ccc(C)cn34)CC2)cc1 | > 87 µM | – | – |
| Cc1ccc2nc(C)c(C(=O)NCCNc3ccc(F)cc3)n2c1 | 1.53 µM (≈ 0.499 µg/mL) | – | – |
| Cc1ccc2nc(C)c(C(=O)N3CCN(c4ccc(Cl)cc4)CC3)n2c1 | 43.5 µM (≈ 16 µg/mL) | – | – |
| Cc1ccc2nc(C)c(C(=O)N3CCN(c4ccc(Br)cc4)CC3)n2c1 | > 77 µM | – | – |
| Cc1ccn2c(C(=O)NCCCNc3ccc(C(C)(C)C)cc3)c(C)nc2c1 | 10.6 µM (≈ 4 µg/mL) | – | – |
| Cc1ccc2nc(C)c(C(=O)NCCCNc3ccc(F)cc3)n2c1 | 1.47 µM (≈ 0.5 µg/mL) | – | – |
| Cc1ccc2nc(C)c(C(=O)NCCNCc3ccccc3)n2c1 | 49.6 µM (≈ 16 µg/mL) | – | – |
| Cc1ccc2nc(C)c(C(=O)NCCNc3cccc(C(F)(F)F)c3)n2c1 | 5.31 µM (≈ 2 µg/mL) | – | – |
| Cc1ccc2nc(C)c(C(=O)NCCNc3ccc(Cl)c(F)c3)n2c1 | 1.39 µM (≈ 0.502 µg/mL) | – | – |
| Cc1ccc2nc(C)c(C(=O)NCCNc3ccc(C(C)(C)C)cc3)n2c1 | 0.041 µM (≈ 0.0149 µg/mL) | 57.6 µM | 1400 |
| Cc1ccc2nc(C)c(C(=O)N3CCN(c4ccncc4)CC3)n2c1 | 95 µM (≈ 31.9 µg/mL) | – | – |
| Cc1ccc2nc(C)c(C(=O)NCCN3CCN(c4ccccc4)CC3)n2c1 | 0.66 µM (≈ 0.249 µg/mL) | – | – |
| NNC(=O)c1ccncc1 [ISONIAZID] | 0.36 µM (≈ 0.0494 µg/mL) | – | – |
| CO[C@H]1/C=C/O[C@@]2(C)Oc3c(C)c(O)c4c(O)c(c(/C=N/N5CCN(C)CC5)c(O)c4c3C2=O)NC(=O)/C(C)=C\C=C\[C@H](C)[C@H](O)[C@@H](C)[C@@H](O)[C@@H](C)[C@H](OC(C)=O)[C@@H]1C [RIFAMPIN] | 0.071 µM (≈ 0.0584 µg/mL) | – | – |
